# Screening data: PubChem BioAssay, Broad Institute
# This is a sample that favours compounds with a hit; in the whole collection about 2.1% have one here.
# Statin myotox sup: suppression of simvastatin myotoxicity; C2C12 myotubes + simvastatin, ATP luminescence, 48 h; scaled: DMSO 0, geranylgeraniol control 100; rescue of ATP level, % at 7.49 µM; hit rate 0.78% among 330,000;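 active = mean ATP rescue above about 67%, or every replicate alone reaching that limit, limit read from the data, passing the limit was not always enough; inconclusive = no clear call, values can overlap the other calls; inactive = mean under the limit and some replicate under it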;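 also: myotubes were challenged with 10 µM simvastatin during compound exposure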
# Cneo AK release: causes C. neoformans cell lysis | lysis activity, % at 15 µM | hit rate 0.2% among 360,000 | adenylate kinase release luminescence, 4 h; normalised: neutral wells 0, clomiphene wells 100;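 active = mean lysis activity across replicates of at least 80%, whatever share of replicates individually reach that level; inactive = mean lysis activity below 80%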
#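 Assay system: Cryptococcus neoformans yeast cells / Dosing: single-point compound dose / Timing: 4 h at 37 °C static, read 1 h later / Measured by: luminescence of released adenylate kinase using an AK detection reagent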
# DENV2 CPE: DENV2-induced cell death inhibition | DENV2-infected cells, cytopathic effect rescue, plate reader | CPE inhibition, % at 9.99 µM | hit rate 1.7% among 350,000 | AID 651640; in the data active = CPE inhibition above about 20%, passing the limit was not always enough; inconclusive = no clear call, values can overlap the other calls; tested in BHK-21 cells;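 also: 0% = median of neutral control wells and 100% = median of positive control wells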
# Xi reactivation: activators of X-chromosome reactivation in mouse fibroblasts; XiGFP mouse fibroblasts, % GFP-positive cells imaging, 3 d; cells co-treated with 5-aza-dC sensitizer; scaled so ellipticine positive control = 100%; activation, % at 7.58 µM; hit rate 0.055% among 360,000; AID 743238;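 active = mean normalized replicate activation at least 10% and every replicate at or above 10%; inconclusive = only one of the two criteria met; inactive = mean below 10% and not all replicates reach 10%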;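 also: 0% = median of on-plate neutral control wells and 100% = ellipticine 6 µM median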
#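 Material: XiGFP fibroblasts, SV40-immortalized; Buffer or medium: DMEM containing 5-aza-dC; Compound dosing: single point; Times: 3 days compound exposure.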
# * marks the source's active call; other numbers are inactive results; ? = inconclusive; . = no result shown.
SMILES,Statin myotox sup,Cneo AK release,DENV2 CPE,Xi reactivation
Cc1ccc(S(=O)(=O)Nc2ccc3c(c2)C(=O)N([C@H](C)CO)C[C@H](C)[C@H](CN(C)Cc2ccc(C(=O)Nc4ccccc4N)cc2)O3)cc1,82*,-1,5,-1
CC(C)NC(=O)N1[C@H](CO)[C@@H]2c3ccccc3N(C(=O)Nc3ccc(F)cc3)C[C@@H]21,9,0,-10,0
CC(=O)c1ccc(OCCCC(=O)NC2CCCc3ccccc32)cc1 (stereo not given),.,1,22*,0
COCC#Cc1ccc2c(c1)O[C@@H](CN(C)C(=O)C1CC1)[C@@H](C)CN([C@H](C)CO)S2(=O)=O,-27,1,4,0
CCC(=O)N1CC2(C1)[C@H](c1ccccc1)[C@H](CO)N2Cc1ccccc1F,.,.,-6,0
C[C@H]1CN([C@@H](C)CO)S(=O)(=O)c2ccc(C#CCN(C)C)cc2O[C@H]1CN(C)C(=O)C1CCC1,1,0,29*,0
COc1cccc(S(=O)(=O)N(C)C[C@@H]2Oc3ncc(/C=C/c4ccccc4)cc3C(=O)N([C@H](C)CO)C[C@@H]2C)c1,16,23,1,-1
C[C@@H](NC(=O)C[C@H]1CC[C@H]2[C@@H](COC[C@@H](O)CN2C)O1)c1ccccc1,-17,-3,-2,0
C[C@H]1CN([C@@H](C)CO)C(=O)c2cc(NC(=O)NC3CCCCC3)ccc2O[C@H]1CN(C)C,-3,0,0,-1
O=C(Cc1cccnc1)N[C@H]1CC[C@H](CCn2cc(Cc3ccccc3)nn2)O[C@@H]1CO,-6,-2,77*,0
CN(C)CC(=O)NC[C@H]1N[C@@H](CO)[C@H]1c1ccc(-c2cccc(C#N)c2)cc1,-16,44,25*,1
CO[C@@H]1CN(C)C(=O)c2cc(NC(=O)C3CCCC3)ccc2OC[C@H](C)N(C(=O)CC2CC2)C[C@@H]1C,11,51,-1,0
CCCC#Cc1ccc2c(c1)O[C@H](CN(C)C(=O)NC(C)C)[C@H](C)CN([C@H](C)CO)S2(=O)=O,2,3,1,-1
CO[C@H]1CN(C)C(=O)c2cc(NC(=O)CC(F)(F)F)ccc2OC[C@@H](C)N(C(=O)C2CC2)C[C@H]1C,.,.,38*,0
CCCC(CCC(=O)Nc1ccc(C(=O)OCC)cc1)C(=O)O (stereo not given),105*,-2,.,.
Cc1ccc(C2C=C(c3ccccc3OC(F)F)Nc3ncnn32)cc1 (stereo not given),107*,0,.,.
CCn1ncc(Br)c1C(=O)Nc1cc(C(=O)OC)ccc1C(=O)OC,123*,.,.,.
CN1[C@@H]2c3ccc(-c4cccc(F)c4)c(=O)n3C[C@H]1[C@H](CO)[C@H]2C(=O)NCc1ccccc1,3,4,-9,1
Cc1noc(C)c1S(=O)(=O)Nc1ccc2c(c1)CC(=O)N([C@@H](C)CO)C[C@@H](C)[C@H](CN(C)Cc1ccc(Cl)c(Cl)c1)O2,19,-2,0,-1
CCC(c1nc2ccccc2c(=O)n1CCCn1ccnc1)N1C(=O)c2ccccc2C1=O (stereo not given),-2,0,.,.
CCOC(=O)C1=C(C)N=C2SC(C)C(=O)N2C1c1ccccc1 (stereo not given),13,-1,-9,0
CCCCNc1c(-c2ccc(OC)c(SC(C)CC)c2)nc2cc(C)ccn12 (stereo not given),-146,3,-6,0
Cc1cc(C)n2c(Nc3ccc4c(c3)OCCO4)c(CC(C)C)nc2n1,.,.,46*,0
C/C=C/c1ccc([C@H]2[C@@H](CO)N(C(C)=O)[C@H]2CNC(=O)c2ccccc2)cc1,27,1,24*,0
COc1ccc(C(=O)Nc2ccc(CN3C(=O)[C@]4(O[C@H](CC(=O)N5Cc6ccccc6C[C@H]5CO)[C@@H]([Si](C)(C)c5ccc(OC)cc5)[C@@H]4C)c4ccccc43)cc2)cc1,.,2,0,.
SMILES,Statin myotox sup,Cneo AK release,DENV2 CPE,Xi reactivation
C[C@H]1CN([C@@H](C)CO)C(=O)c2cccc(NC(=O)Nc3cccc4ccccc34)c2O[C@@H]1CN(C)S(C)(=O)=O,-9,-4,-1,0
O=C(/C=C/c1cn(CC(O)CN2CCCCC2)c2ccccc12)c1ccccc1 (stereo not given),.,.,27*,1
CCc1c(-c2ccccc2)ncn1Cc1cccc(-c2ccccc2)c1,.,.,1,0
O=C(CCN1CCCCC1)N[C@@H]1CC[C@H](CCNC(=O)c2cc(Cl)cc(Cl)c2)O[C@H]1CO,6,-4,0,0
O=C(NCc1ccccc1)[C@@H]1[C@@H](CO)[C@@H]2Cn3c(cccc3=O)[C@H]1N2Cc1ccccn1,-9,1,40*,0
CCCc1ccc(OCC(O)CN2CCN(c3ccccc3)CC2)cc1 (stereo not given),.,-1,12,0
C=CCN=C(NC#N)SCC(=O)c1cccc(OC)c1,112*,.,-4,.
CC(=O)Nc1ccc(NC(=O)CSc2nnc(C3CC3)n2C)cc1,127*,1,.,.
O=C1[C@H]2[C@@H](c3ccccc3)N[C@]3(CCCN(Cc4ccc(Cl)cc4)C3=O)[C@H]2C(=O)N1Cc1ccccc1,-5,-2,44*,0
O[C@@H]1CN(CC2CCCCC2)[C@@H](c2ccccc2)C[C@H]1n1cc(C2CC2)nn1,19,3,1,0
COc1cccc(-c2cn(CC[C@@H]3CC[C@@H](NS(=O)(=O)Cc4ccccc4)[C@@H](CO)O3)nn2)c1,1,18,-1,0
O=C(O)CC(c1ccccc1)n1cccc1 (stereo not given),115*,-1,.,.
CCOC(=O)c1cc2c(=Cc3ccc(N(C)C)cc3)c3ccccc3n2[n+]1C,.,.,35*,0
O=C(COc1ccc(F)cc1)Nc1ccc2c(c1)OCCO2,.,-6,102*,0
CCCNC(=O)N[C@@H]1CC[C@@H](CC(=O)NC2CCC2)O[C@H]1CO,-11,.,.,0
COc1cc(OC)cc(C(=O)NNC(=O)CCC(=O)c2cc(C)sc2C)c1,28,-2,73*,0
Cc1noc(C)c1S(=O)(=O)Nc1ccc2c(c1)CC(=O)N([C@@H](C)CO)C[C@H](C)[C@@H](CN(C)Cc1ccc(Cl)c(Cl)c1)O2,79*,3,1,0
